Common to all, as to type: functional
The subject of assay [1] is Athelia rolfsii. Description: Antifungal activity against Athelia rolfsii assessed as growth inhibition by poisoned food technique. The conditions noted are these: Agroathelia rolfsii; read-out: ED50 (the source's name). In short, it runs like this: (§1)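 ED50 from poisoned-food growth inhibition on PDA at 250, 125 and 62.5 μg/mL in medium, with an acetone control. Plates were inoculated with a 5 mm mycelial disc, incubated at 28 °C, and colony diameter was measured in quadruplicate. Percent inhibition was corrected by Abbott's formula, using a correction factor from the 9 cm dish diameter, and ED50 (μg/mL) was derived by probit analysis.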

The subject of assay [2] is Fusarium udum. Description: Antifungal activity against Fusarium udum assessed as growth inhibition at 62.5 ug/ml by poisoned food technique. The essentials: (§2)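 Poisoned-food assay on PDA. Test material was diluted in acetone and mixed into molten medium at final 250, 125 or 62.5 μg/mL, with 1 mL acetone as control. Plates received a 5 mm mycelial disc from the front of a 2-week-old colony and were incubated at 28 °C until control growth was nearly complete. Colony diameter was measured, giving %I = (C−T)/C×100. Mean ± SD of four replicates.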

In assay [3] the test system is Macrophomina phaseolina. As to the kind of experiment: Antifungal activity against Rhizoctonia bataticola assessed as growth inhibition at 125 ug/ml by poisoned food technique. In short, it runs like this: as §2
Assay [4] relates to Pythium aphanidermatum. Description: Antifungal activity against Pythium aphanidermatum assessed as growth inhibition at 62.5 ug/ml by poisoned food technique. The essentials: as §2
The test system of assay [5] is Globisporangium debaryanum. As to the kind of experiment: Antifungal activity against Pythium debaryanum assessed as growth inhibition by poisoned food technique. The conditions noted are these: read-out: ED50 (the source's name). The essentials: as §1
In assay [6] the test system is Rhizoctonia solani. As to the kind of experiment: Antifungal activity against Rhizoctonia solani assessed as growth inhibition at 125 ug/ml by poisoned food technique. In short, it runs like this: as §2
Assay [7] deals with Macrophomina phaseolina. As to the kind of experiment: Antifungal activity against Rhizoctonia bataticola assessed as growth inhibition by poisoned food technique. The conditions noted are these: read-out: ED50 (the source's name). The essentials:
as §1

The test system of assay [8] is Fusarium udum. Description: Antifungal activity against Fusarium udum assessed as growth inhibition at 250 ug/ml by poisoned food technique. The essentials: as §2
The test system of assay [9] is Macrophomina phaseolina. As to the kind of experiment: Antifungal activity against Rhizoctonia bataticola assessed as growth inhibition at 250 ug/ml by poisoned food technique. The essentials:
as §2

In assay [10] the test system is Rhizoctonia solani. As to the kind of experiment: Antifungal activity against Rhizoctonia solani assessed as growth inhibition by poisoned food technique. The note with it: read-out: ED50 (the source's name). The essentials:
as §1

Assay [11] relates to Pythium aphanidermatum. As to the kind of experiment: Antifungal activity against Pythium aphanidermatum assessed as growth inhibition by poisoned food technique. The note with it: read-out: ED50 (the source's name). In short, it runs like this:
as §1

Assay [12] concerns Rhizoctonia solani. Description: Antifungal activity against Rhizoctonia solani assessed as growth inhibition at 62.5 ug/ml by poisoned food technique. In short, it runs like this:
as §2

The test system of assay [13] is Pythium aphanidermatum. Description: Antifungal activity against Pythium aphanidermatum assessed as growth inhibition at 250 ug/ml by poisoned food technique. In short, it runs like this:
as §2

The test system of assay [14] is Fusarium udum. As to the kind of experiment: Antifungal activity against Fusarium udum assessed as growth inhibition by poisoned food technique. The conditions noted are these: read-out: ED50 (the source's name). In short, it runs like this:
as §1

For assay [15], the system named is Globisporangium debaryanum. Description: Antifungal activity against Pythium debaryanum assessed as growth inhibition at 62.5 ug/ml by poisoned food technique. In short, it runs like this:
as §2

Assay [16] deals with Rhizoctonia solani. As to the kind of experiment: Antifungal activity against Rhizoctonia solani assessed as growth inhibition at 250 ug/ml by poisoned food technique. In short, it runs like this:
as §2

In assay [17] the test system is Globisporangium debaryanum. As to the kind of experiment: Antifungal activity against Pythium debaryanum assessed as growth inhibition at 125 ug/ml by poisoned food technique. The essentials:
as §2

Assay [18] has as its system Fusarium udum. As to the kind of experiment: Antifungal activity against Fusarium udum assessed as growth inhibition at 125 ug/ml by poisoned food technique. In short, it runs like this: as §2
For assay [19], the system named is Athelia rolfsii. Description: Antifungal activity against Athelia rolfsii assessed as growth inhibition at 250 ug/ml by poisoned food technique. The conditions noted are these: Agroathelia rolfsii. In short, it runs like this:
as §2

The test system of assay [20] is Athelia rolfsii. As to the kind of experiment: Antifungal activity against Athelia rolfsii assessed as growth inhibition at 125 ug/ml by poisoned food technique. The note with it: Agroathelia rolfsii. The essentials:
as §2

For assay [21], the system named is Macrophomina phaseolina. Description: Antifungal activity against Rhizoctonia bataticola assessed as growth inhibition at 62.5 ug/ml by poisoned food technique. The essentials: as §2
Assay [22] relates to Globisporangium debaryanum. As to the kind of experiment: Antifungal activity against Pythium debaryanum assessed as growth inhibition at 250 ug/ml by poisoned food technique. The essentials: as §2
Assay [23] has as its system Athelia rolfsii. As to the kind of experiment: Antifungal activity against Athelia rolfsii assessed as growth inhibition at 62.5 ug/ml by poisoned food technique. The note with it: Agroathelia rolfsii. In short, it runs like this:
as §2

Assay [24] concerns Pythium aphanidermatum. Description: Antifungal activity against Pythium aphanidermatum assessed as growth inhibition at 125 ug/ml by poisoned food technique. The essentials: as §2

In brackets after ≈: the same amount, converted by molar mass.

For orientation: inhibition means how much of the control response was suppressed.

`COc1cc(C)c(C(=O)Oc2cc(C)c(C(=O)O)c(O)c2C)c(O)c1C=O` [BAEOMYCESIC ACID]: the EC50 in the assay with Athelia rolfsii [1] is 86.7 µg/mL (≈ 231 µM); in assay [5], 144 µg/mL (≈ 383 µM); in the assay on Macrophomina phaseolina [7], 150 µg/mL (≈ 400 µM); in the assay with Rhizoctonia solani [10], 71.3 µg/mL (≈ 190 µM); in the assay with Pythium aphanidermatum [11] it was 149 µg/mL (≈ 398 µM); with Fusarium udum [14], 110 µg/mL (≈ 293 µM). The inhibition at 62.5 µg/mL came out at 33.5% with Fusarium udum [2]; 11.4% with Pythium aphanidermatum [4]; 33.4% in the assay on Rhizoctonia solani [12]; 18.3% in [15]; 17.1% with Macrophomina phaseolina [21]; 32.2% in the assay on Athelia rolfsii [23]. Also, the inhibition at 125 µg/mL in the assay on Macrophomina phaseolina [3] was 28.4%; with Rhizoctonia solani [6], 61.4%; in assay [17], 38.2%; in the assay with Fusarium udum [18], 47.1%; in the assay on Athelia rolfsii [20], 44.4%; in the assay on Pythium aphanidermatum [24], 29.3%. Further, the inhibition at 250 µg/mL in the assay with Fusarium udum [8] was 57.9%; in the assay with Macrophomina phaseolina [9], 49.1%; in the assay with Pythium aphanidermatum [13], 44.4%; with Rhizoctonia solani [16], 81.6%; in the assay with Athelia rolfsii [19] it was 72.4%; in assay [22], 77.1%.
Consider `Cc1cc(O)c(C=O)c2c1C(=O)Oc1c(CO)c(O)c3c(c1O2)C(O)OC3=O` (configuration not stated) [SLAZINIC ACID], for which the EC50 was 164 µg/mL (≈ 423 µM) in the assay with Athelia rolfsii [1]; 151 µg/mL (≈ 388 µM) in assay [5]; 161 µg/mL (≈ 416 µM) in the assay with Macrophomina phaseolina [7]; 179 µg/mL (≈ 462 µM) in the assay on Rhizoctonia solani [10]; 121 µg/mL (≈ 312 µM) in the assay with Pythium aphanidermatum [11]; 88.2 µg/mL (≈ 227 µM) with Fusarium udum [14]. Also, the inhibition at 62.5 µg/mL was determined as 31% with Fusarium udum [2]; 11.1% in the assay on Pythium aphanidermatum [4]; 22.1% in the assay with Rhizoctonia solani [12]; 11.9% in assay [15]; 9% with Macrophomina phaseolina [21]; 5.93% in the assay on Athelia rolfsii [23]. The inhibition at 125 µg/mL in the assay on Macrophomina phaseolina [3] worked out at 26.8%; in the assay on Rhizoctonia solani [6], 30.2%; in assay [17], 28.1%; in the assay on Fusarium udum [18], 50.1%; in the assay with Athelia rolfsii [20], 21%; in the assay with Pythium aphanidermatum [24], 25.5%. Besides, the inhibition at 250 µg/mL with Fusarium udum [8] was found to be 67%; in the assay with Macrophomina phaseolina [9] it was 41.2%; with Pythium aphanidermatum [13], 61%; with Rhizoctonia solani [16], 45.2%; in the assay on Athelia rolfsii [19] it was 38.2%; in [22], 43.5%.
Turning to `COC(=O)c1c(C)cc(O)c(C=O)c1O` [METHYL HAEMATOMMATE], the EC50 in the assay on Athelia rolfsii [1] amounted to 60.3 µg/mL (≈ 287 µM); in assay [5] it was 88.2 µg/mL (≈ 420 µM); in the assay on Macrophomina phaseolina [7], 52.9 µg/mL (≈ 252 µM); in the assay with Rhizoctonia solani [10] it was 50.5 µg/mL (≈ 240 µM); in the assay with Pythium aphanidermatum [11] it was 90.6 µg/mL (≈ 431 µM); in the assay with Fusarium udum [14], 71.2 µg/mL (≈ 339 µM). Besides, the inhibition at 62.5 µg/mL came out at 46.5% in the assay on Fusarium udum [2]; 24.4% with Pythium aphanidermatum [4]; 50.6% with Rhizoctonia solani [12]; 34% in assay [15]; 53.1% in the assay with Macrophomina phaseolina [21]; 44.2% with Athelia rolfsii [23]. The inhibition at 125 µg/mL in the assay with Macrophomina phaseolina [3] came to 61.4%; in the assay on Rhizoctonia solani [6], 72.6%; in assay [17], 47.3%; in the assay on Fusarium udum [18], 50.5%; with Athelia rolfsii [20], 66.6%; in the assay with Pythium aphanidermatum [24], 46.4%. Besides, the inhibition at 250 µg/mL with Fusarium udum [8] is 67.3%; in the assay with Macrophomina phaseolina [9], 78.2%; in the assay with Pythium aphanidermatum [13], 69.3%; in the assay with Rhizoctonia solani [16], 81.7%; in the assay with Athelia rolfsii [19], 89.2%; in assay [22], 71.3%.

Source of the values: ChEMBL document CHEMBL3046428, “Isolation, characterization and antifungal activity of major constituents of the Himalayan lichen Parmelia reticulata Tayl” (2011).
